The values that follow come from ChEMBL document CHEMBL2440030, “Insights into soluble guanylyl cyclase activation derived from improved heme-mimetics” (J Med Chem, 2013).

Each structure is given as a SMILES string. The source made the active and inactive calls. The rule behind the calls is not given here.

For assay [1], the species on record is Rattus norvegicus. As to the kind of experiment: Inhibition of soluble guanylyl cyclase in Wistar rat aortic smooth muscle cell assessed as reduction of cGMP accumulation at 1 uM after 15 mins by enzyme immunoassay. An outline of the steps:
(§1)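 Confluent rat aortic smooth muscle cells were exposed to vehicle or compound (0.01−1 μM) for 15 min, alone or together with 1 μM BAY 58-2667. cGMP was then extracted and quantified. Values are means ± SEM, n = 4.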

For assay [2], the species on record is Rattus norvegicus. As to the kind of experiment: Activation of soluble guanylyl cyclase in Wistar rat aortic smooth muscle cell assessed as increase of cGMP accumulation at 1 uM after 15 mins by enzyme immunoassay. An outline of the steps:
as §1

Assay [3] is filed under the species Rattus norvegicus. The experiment in a line: Activation of soluble guanylyl cyclase in Wistar rat aortic smooth muscle cell assessed as increase of cGMP accumulation after 15 mins by enzyme immunoassay. An outline of the steps: as §1

`O=C(O)CCC(=O)N(CCc1ccccc1OCc1ccc(CCc2ccccc2)cc1)Cc1ccc(C(=O)O)cc1`: the inhibition (in general, how much of the control response was suppressed) in the assay listed under Rattus norvegicus [1] is 80%. Same read-out and setting: the figure for `O=C(O)CCCCC(=O)N(CCc1ccccc1OCc1ccc(CCc2ccccc2)cc1)Cc1ccc(C(=O)O)cc1` is 80%.

For the compound `O=C(O)CCCCCN(CCc1ccccc1OCc1ccc(CCc2ccccc2)cc1)Cc1ccc(C(=O)O)cc1`, the outcome in the assay filed under Rattus norvegicus [2] was inactive. On to `O=C(O)CCCC(=O)N(CCc1ccccc1OCc1ccc(CCc2ccccc2)cc1)Cc1ccc(C(=O)O)cc1`, for which the inhibition in the assay filed under Rattus norvegicus [1] amounted to 80%. Turning to `O=C(O)CCCC(=O)N(CCc1ccccc1OCc1ccc(-c2ccc(OCc3ccccc3)cc2)cc1)Cc1ccc(C(=O)O)cc1`, the outcome in the assay filed under Rattus norvegicus [2] was Active. For `O=C(O)CCCN(CCc1ccccc1OCc1ccc(CCc2ccccc2)cc1)Cc1ccc(C(=O)O)cc1`, in the assay filed under Rattus norvegicus [2], the outcome was inactive. Take `O=C(O)CCCCN(CCc1ccccc1OCc1ccc(-c2ccc(Oc3ccccc3)cc2)cc1)Cc1ccc(C(=O)O)cc1`: the outcome in the assay listed under Rattus norvegicus [2] was Active. Moreover, in the assay listed under Rattus norvegicus [3], the Activity result was “Dose-dependent effect”.

For `COc1ccc(COc2ccc(-c3ccc(COc4ccccc4CCN(CCCCC(=O)O)Cc4ccc(C(=O)O)cc4)cc3)cc2)cc1`, the result in the assay listed under Rattus norvegicus [2] was Active.

Consider `O=C(O)CCCCN(CCc1ccccc1OCc1ccc(-c2ccc(OCc3ccccc3)cc2)cc1)Cc1ccc(C(=O)O)cc1`, for which the result in the assay filed under Rattus norvegicus [2] was Active.
